Experimental data published in PubChem BioAssay AID624363 (Broad Institute, 2012).
Several values for one entry are separate records, joined by “and”; a condition that tells them apart may be missing. Identical values can stand only once.

Tested on: SK-MEL-5 TRPM1 promoter luciferase reporter, 24 h
Test: MITF transcriptional activity inhibition, TRPM1 luciferase – cell-based, SK-MEL-5, dry powder, set 5, dose response (AID 624363)
In short: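 Assay system: SK-MEL-5 TRPM1 promoter luciferase reporter cells | Input: 2000 reporter cells per well | Doses: Test compounds added by pin transfer | Timing: 24 h compound treatment, 37 °C | Measured by: SteadyGlo luminescence | Controls: Parthenolide at 27 µM as positive control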

Row | SMILES | AC50
1 | C=CCNC1=C(N(C)C(C)=O)C(=O)c2ccccc2C1=O | 0.0923 µM
2 | C=C1C(=O)OC2C1CC/C(C)=C\CCC1(C)OC21 (stereo not drawn) | 3.51 µM
3 | COc1ccc(C2=C(NC(=O)c3cccc(OC)c3)C(=O)c3ccccc3C2=O)cc1 | 6.98 µM
4 | CN1CCN(C2=C(NS(=O)(=O)c3ccccc3)C(=O)c3ccccc3C2=O)CC1 | 1.09 µM
5 | NC1=C(NS(=O)(=O)c2cccs2)C(=O)c2ccccc2C1=O | 4.17 µM
6 | O=C1C=C(NS(=O)(=O)c2ccccc2)C(=O)c2ccccc21 | 7.45 µM
7 | O=C(NC1=C(c2ccc(OC(F)(F)F)cc2)C(=O)c2ccccc2C1=O)c1ccco1 | 20.9 µM
8 | C=CCNC1=C(Nc2ccccc2)C(=O)c2ccccc2C1=O | 15.4 µM
9 | COc1ccc(C2=C(NC(=O)c3ccc(Cl)cc3)C(=O)c3ccccc3C2=O)cc1 | 15.3 µM
10 | C=CCNC1=C(NCCCN(CC)CC)C(=O)c2ccccc2C1=O | 4.6 µM
11 | CCN(CC)CCCNC1=C(Nc2ccccc2)C(=O)c2ccccc2C1=O | 2.17 µM
12 | O=C(NC1=C(N2CCSCC2)C(=O)c2ccccc2C1=O)c1ccc(Br)cc1 | 10.1 µM
13 | C=CCNC1=C(NCCN(CC)CC)C(=O)c2ccccc2C1=O | 4.88 µM
14 | CC1CCN(CC(CS(=O)(=O)c2ccc([N+](=O)[O-])cc2)N2CCC(C)CC2)CC1 (stereo not drawn) | 2.71 µM
15 | O=C(NC1=C(c2ccccc2)C(=O)c2ccccc2C1=O)c1ccco1 | 9.7 µM
16 | CC(=O)NC1=C(c2cccc(Cl)c2)C(=O)c2ccccc2C1=O | 3.67 µM
17 | COc1ccc(C2=C(NC(=O)c3ccccc3OC)C(=O)c3ccccc3C2=O)cc1 | 23.7 µM
18 | NC1=C(NC(=O)c2ccccc2)C(=O)c2ccccc2C1=O | 4.08 µM
19 | O=C1C(NS(=O)(=O)c2ccc(Br)s2)=C(N2CCSCC2)C(=O)c2ccccc21 | 22.7 µM
20 | O=C1C(NS(=O)(=O)c2ccccc2)=C(c2ccccc2)C(=O)c2ccccc21 | 20.5 µM
21 | C=CCNC1=C(N2CCOCC2)C(=O)c2ccccc2C1=O | 2.54 µM
22 | COc1ccc(S(=O)(=O)N(C(C)=O)c2ccc(OC(C)=O)c3ccccc23)cc1[N+](=O)[O-] | 6.42 µM
23 | O=C(NC1=C(N2CCOCC2)C(=O)c2ccccc2C1=O)c1ccc(Br)cc1 | 12.5 µM
24 | NC1=C(c2ccccc2)C(=O)c2ccccc2C1=O | 4.34 µM
25 | CCN1CCN(C2=C(NC(=O)c3ccc(Br)cc3)C(=O)c3ccccc3C2=O)CC1 | 0.845 µM
26 | O=C1C(Nc2ccccc2)=C(NS(=O)(=O)c2ccccc2[N+](=O)[O-])C(=O)c2ccccc21 | 16.9 µM

Row | SMILES | AC50
27 | O=C1C=C(NS(=O)(=O)c2cccs2)C(=O)c2ccccc21 | 1.71 µM
28 | O=C(NC1=C(c2ccccc2)C(=O)c2ccccc2C1=O)c1ccc(Br)cc1 | 24.4 µM
29 | COC1=C(NS(=O)(=O)c2ccccc2)C(=O)c2ccccc2C1=O | 4.93 µM
30 | O=C1C(NS(=O)(=O)c2ccc(Br)s2)=C(N2CCOCC2)C(=O)c2ccccc21 | 15 µM
31 | CN1CCN(C2=C(NS(=O)(=O)c3cccs3)C(=O)c3ccccc3C2=O)CC1 | 3.51 µM
32 | CN1CCN(C2=C(NC(=O)c3ccc(Br)cc3)C(=O)c3ccccc3C2=O)CC1 | 1.14 µM
33 | CCN1CCN(C2=C(N(C)C(C)=O)C(=O)c3ccccc3C2=O)CC1 | 0.318 µM
34 | CC(=O)NC1=C(c2ccccc2)C(=O)c2ccccc2C1=O | 6.67 µM
35 | O=C1C(NS(=O)(=O)c2ccccc2)=C(N2CCOCC2)C(=O)c2ccccc21 | 19.3 µM
36 | NC1=CC(=O)c2ccccc2C1=O | 1.06 µM
37 | CC(=O)NC1=C(c2ccc3c(c2)oc2ccccc23)C(=O)c2ccccc2C1=O | 2.15 µM
38 | C=CCNC1=C(Cl)C(=O)c2ccccc2C1=O | 0.799 µM and 1.88 µM
39 | COc1ccc(C2=C(NC(=O)c3cccc(Cl)c3)C(=O)c3ccccc3C2=O)cc1 | 11 µM
40 | O=C(NC1=C(N2CCCCC2)C(=O)c2ccccc2C1=O)c1ccccc1 | 23.3 µM
41 | CCN(CC)CCCCNC1=C(Nc2ccccc2)C(=O)c2ccccc2C1=O | 4.14 µM
42 | C=CCNC1=C(N2CCN(CC)CC2)C(=O)c2ccccc2C1=O | 4.47 µM
43 | COc1cccc(-c2cc(C(=O)NC3=C(Cl)C(=O)c4ccccc4C3=O)ccc2OC)c1 | 3.34 µM
44 | COc1ccc(C(=O)NC2=C(c3ccc(OC(F)(F)F)cc3)C(=O)c3ccccc3C2=O)cc1 | 36.2 µM
45 | CC(=O)NC1=C(c2ccc(Oc3ccccc3)cc2)C(=O)c2ccccc2C1=O | 19.8 µM
46 | C=CCNC1=C(NC(=O)c2ccccc2)C(=O)c2ccccc2C1=O | 26.5 µM
47 | O=C(NC1=C(N2CCSCC2)C(=O)c2ccccc2C1=O)c1ccccc1 | 4.96 µM
48 | O=C1C(Nc2ccccc2)=C(c2ccccc2)C(=O)c2ccccc21 | 4.49 µM
49 | Cc1ccc(C(=O)NC2=C(c3ccccc3)C(=O)c3ccccc3C2=O)o1 | 3.23 µM
50 | Cc1nc2ccccc2n1/N=C/c1ccc([N+](=O)[O-])s1 | 4.34 µM
51 | C=CCNC1=C(NCCCN2CCOCC2)C(=O)c2ccccc2C1=O | 13.9 µM
52 | COc1ccc(C(=O)NC2=C(c3ccc(OC)cc3)C(=O)c3ccccc3C2=O)cc1 | 7.11 µM

Row | SMILES | AC50
53 | O=C1C(Nc2ccccc2)=C(N2CCN(c3ccccc3)CC2)C(=O)c2ccccc21 | 12.1 µM
54 | Cc1ccc(C(=O)NC2=C(c3ccc(OC(F)(F)F)cc3)C(=O)c3ccccc3C2=O)o1 | 13.4 µM
55 | O=C(NC1=C(c2ccccc2)C(=O)c2ccccc2C1=O)c1ccccc1 | 6.93 µM
56 | CCN(CC)CCCNC1=C(N(C)C(C)=O)C(=O)c2ccccc2C1=O | 0.305 µM
57 | O=C(CNc1cccc2ccccc12)N/N=C/c1ccc([N+](=O)[O-])o1 | 3.64 µM
58 | C=CCNC1=C(NS(=O)(=O)c2ccc(Br)cc2)C(=O)c2ccccc2C1=O | 11.9 µM
59 | CCN1CCN(C2=C(NS(=O)(=O)c3cccs3)C(=O)c3ccccc3C2=O)CC1 | 2.96 µM
60 | O=C1C(NS(=O)(=O)c2ccccc2)=C(N2CCCCC2)C(=O)c2ccccc21 | 22.2 µM
61 | CC(=O)N(C)C1=C(N2CCCCC2)C(=O)c2ccccc2C1=O | 0.796 µM
62 | C=CCNC1=C(N2CCSCC2)C(=O)c2ccccc2C1=O | 3.93 µM
63 | O=C(NC1=C(c2ccc(OC(F)(F)F)cc2)C(=O)c2ccccc2C1=O)c1ccccc1F | 19.9 µM
64 | CC(=O)N(C)C1=C(N2CCN(C)CC2)C(=O)c2ccccc2C1=O | 0.404 µM
65 | CN1CCN(C2=C(NS(=O)(=O)c3ccc(Br)s3)C(=O)c3ccccc3C2=O)CC1 | 1.98 µM
66 | CN1CCN(C2=C(NS(=O)(=O)c3ccc(Br)cc3)C(=O)c3ccccc3C2=O)CC1 | 7.58 µM
67 | O=C1C(NS(=O)(=O)c2ccc(Br)cc2)=C(N2CCCCC2)C(=O)c2ccccc21 | 27.7 µM
68 | COc1ccc(C2=C(NC(=O)c3ccccc3Cl)C(=O)c3ccccc3C2=O)cc1 | 5.18 µM
69 | O=C1C(Nc2ccccc2)=C(N2CCCCC2)C(=O)c2ccccc21 | 6.28 µM
70 | O=C1C(NCCCN2CCOCC2)=C(Nc2ccccc2)C(=O)c2ccccc21 | 3.7 µM
71 | CN1CCN(C2=C(NC(=O)c3ccccc3)C(=O)c3ccccc3C2=O)CC1 | 1.04 µM
72 | CCN1CCN(C2=C(NS(=O)(=O)c3ccc(Br)cc3)C(=O)c3ccccc3C2=O)CC1 | 8.69 µM
73 | O=C1C(NS(=O)(=O)c2cccs2)=C(c2ccccc2)C(=O)c2ccccc21 | 10.5 µM
74 | NC1=C(NS(=O)(=O)c2ccc(Br)cc2)C(=O)c2ccccc2C1=O | 8.9 µM
75 | O=C(NC1=C(N2CCOCC2)C(=O)c2ccccc2C1=O)c1ccccc1 | 8.05 µM
76 | CC(=O)NC1=C(c2ccc(Cl)cc2)C(=O)c2ccccc2C1=O | 3.45 µM
77 | CCN(CC)CCNC1=C(Nc2ccccc2)C(=O)c2ccccc2C1=O | 4.88 µM
78 | O=C1C(NS(=O)(=O)c2ccc(Br)s2)=C(N2CCCCC2)C(=O)c2ccccc21 | 23.3 µM
